PubChem BioAssay AID588843 (Broad Institute, 2011)
Results filed as inconclusive are left out. Active and inactive are the calls of the source. How the calls were made is not given here.

System: ldlA CHO mSR-BI C384S, [3H]cholesterol efflux to HDL
Experiment: cholesterol efflux inhibition via mutant SR-BI C384S, mechanism study for SR-BI HDL uptake inhibitor project, cell-based, ldlA CHO, [3H]cholesterol, single point, dry powder (AID 588843)
Conditions: for cholesterol efflux: at 1 µM, stronger effect = lower value
Procedure, shortened: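 Test system: Cys384S SR-BI ldlA CHO cells. Probe or stimulus: unlabelled HDL as cholesterol acceptor, 100 µg/mL final. Doses: test compound with 0.5% DMSO final in well. Incubation: 2-day [3H]cholesterol labelling, 1% FAF-BSA equilibration, 1-h pre-exposure, 2-h efflux. Measured by: liquid scintillation counting of [3H]cholesterol in medium and cells. Evaluation: % [3H]cholesterol effluxed to medium.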

In the case of `O=C(Nc1ccccc1Cl)c1ccccc1NS(=O)(=O)c1ccccc1`, the cholesterol efflux was 21% (inactive).
In the case of `COC(=O)c1cn(C(=O)c2cccc3ccccc23)c2ccccc12`, the cholesterol efflux was 19.2% (inactive).
In the case of `O=C(Nc1ccc(-c2nc3cc(NC(=O)c4ccccc4[N+](=O)[O-])ccc3o2)cc1)c1ccccc1[N+](=O)[O-]`, the cholesterol efflux was 5.43% and the cholesterol efflux (measured here: second test run) was 3.07%.
`O=C(Nc1cc(C(F)(F)F)ccc1Cl)c1ccccc1NS(=O)(=O)c1ccc(Cl)cc1` was tested, and the cholesterol efflux was 21.7% (inactive).
With `COc1ccc(-c2nnn(CC(=O)N(C3CCCCC3)C(C)C(=O)NC3CCCC3)n2)cc1OC` (centres undefined) the cholesterol efflux was 14.2% and the cholesterol efflux (measured here: second test run) was 7.04%.
In the case of `O=C(Nc1cc(Cl)ccc1Cl)c1cc(Br)ccc1NS(=O)(=O)c1ccc(Cl)c([N+](=O)[O-])c1`, the cholesterol efflux was 20.5% (inactive).
In the case of `Cc1cc(C)c2c(c1)NC(c1cc3c(cc1Br)OCO3)C1CC=CC21` (centres undefined), the cholesterol efflux was 19% (inactive).
`CC(OC(=O)c1cccc(NS(C)(=O)=O)c1)C(=O)Nc1ccc(N2CCOCC2)cc1` (centres undefined) showed a cholesterol efflux of 10.3%.
`Cc1ccc(-c2nnc(N3CCC(C)CC3)c3ccccc23)cc1C` was tested, and the cholesterol efflux was 20.5% (inactive).
In the case of `Cc1cc(SC(C)C(=O)Nc2ncc(Cl)cc2Cl)nc2ccccc12` (centres undefined), the cholesterol efflux was 15.5%.
`CCOc1ccccc1/C=C/c1onc(C)c1S(=O)(=O)N1CCC(C(=O)NC(C)(C)C)CC1` gave a cholesterol efflux of 7.29%.
For `N#Cc1sc2nc(C3CC3)cc(-c3ccc(Cl)cc3)c2c1N`, the cholesterol efflux was 14.7%.
`O=C(Nc1ccc(-c2nc3cc(NC(=O)c4ccccc4Cl)ccc3o2)cc1)c1ccccc1Cl` showed a cholesterol efflux of 5.15%.
Molecule `O=C(Nc1ccc(-c2nc3ccc(NC(=O)c4ccccc4)cc3[nH]2)cc1)c1ccccc1` has a cholesterol efflux of 11.7%.
`Cc1cc(C(=O)C(C)OC(=O)C2=NNC(=O)CC2)c(C)n1-c1ccc(OC(F)F)cc1` (centres undefined) was tested, and the cholesterol efflux was 16.5% (inactive).
For `CCOC(=O)N1CCC(NC(=O)c2ccc3c(c2)N(Cc2ccc(F)cc2)CCS3)CC1`, the outcome was “active” and the cholesterol efflux (measured here: second test run) was 7.46%.
With `CCn1c(COc2c(C)cccc2C)nnc1SCC(=O)N1CCN(c2ccccc2)CC1` the cholesterol efflux was 17.1% (inactive).
With `CCOc1ccc(NC(=O)CN2CCN(CC(=O)Nc3cc(OC)cc(OC)c3)CC2)cc1` the cholesterol efflux was 17.9% (inactive).
In the case of `COc1ccc([C@H]2CC(=O)C=C(c3cccc4c3sc3ccccc34)C2)cc1OC`, the cholesterol efflux was 18.7% (inactive).
`Cc1ccc2oc(-c3cccc(NC(=O)c4cc(-n5cnnc5)ccc4Cl)c3)nc2c1` was tested, and the cholesterol efflux was 19.7% (inactive).
For `CCC(=O)N1CCc2cc(-c3csc(NC(=O)c4ccco4)n3)ccc21`, the cholesterol efflux was 9.04% and the cholesterol efflux (measured here: second test run) was 7.93%.
In the case of `O=C(Nc1cccc(NC(=O)c2cc([N+](=O)[O-])ccc2Cl)n1)c1cc([N+](=O)[O-])ccc1Cl`, the cholesterol efflux was 14.2%.
In the case of `Cc1cc(C)n(CC(=O)NC2CCCc3c2cnn3-c2ccc(C)c(C)c2)n1` (centres undefined), the cholesterol efflux was 17.2% (inactive).
For `O=C(Nc1ccc(-c2nc3cc(NC(=O)c4ccc(NC(=O)c5cccc6ccccc56)cc4)ccc3[nH]2)cc1)c1ccc(NC(=O)c2cccc3ccccc23)cc1`, the outcome was “active” and the cholesterol efflux (measured here: second test run) was 7.85%.
In the case of `CC(C)OCCCNC(=O)c1ccc(C2SCC(=O)N2Cc2ccco2)cc1` (centres undefined), the cholesterol efflux was 18.9% (inactive).
In the case of `COc1ccc(OC)c(CCNC(=O)c2ccc3c(c2)N(Cc2ccc(F)cc2)CCS3)c1`, the cholesterol efflux was 16.9% (inactive).
`Cc1ccccc1NC(=O)NCC1CCN(c2ccc(S(=O)(=O)N3CCOCC3)cc2)CC1` was tested, and the cholesterol efflux was 18.4% (inactive).
For `COc1cccc(-c2csc(N3CCN(C(=S)Nc4cccc(Cl)c4)CC3)n2)c1`, the cholesterol efflux was 16.6% (inactive).
For `O=C(Nc1ccc(Cl)cc1C(=O)c1ccc(Cl)cc1)c1cc(Br)ccc1NS(=O)(=O)c1ccc(Cl)cc1`, the cholesterol efflux was 21.7% (inactive).
